In brackets after ≈: the same amount, converted by molar mass. Activity calls are given as the source filed them. The calls are words filed in the database; no cut-off is given here.
What was measured:
[1] = Stability of the compound in human plasma assessed as half life at 3 mM measured up to 24 hrs by UV/LC-MS analysis; assay type: ADME, cell-free
[2] = Drug concentration in naive BALB/C mouse kidney at 21 mg/kg, ip administered as single dose incubated for 24 hrs followed by heparin treatment by LC-MS/MS analysis; assay type: ADME, organism-based; details: in vivo
Outline: (§1)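 Healthy male BALB/c mice, 4–6 weeks old, given a single i.p. 21 mg/kg prodrug dose in saline. At 24 h, heparin i.p. (5000 U/kg), then sacrifice under CO2. Organs homogenised with acetonitrile containing internal standard, centrifuged, filtered and quantified by LC-MS/MS against calibration curves. n = 3 per time point.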

[3] = Aqueous solubility of the compound at 1 mg incubated for 24 hrs under shaking condition by LC-MS/MS analysis; assay type: physicochemical; details: water
[4] = target: plasmin (Homo sapiens, UniProt P00747); assay: Stability of the compound in human plasmin solution assessed as half life at 7.5 mM measured up to 24 hrs by UV/LC-MS analysis; assay type: ADME
Outline: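 Human plasmin mixed with Tris buffer (pH 7.4, 100 mM) and prodrug (7.5 mM DMSO stock), incubated at 37 °C. Samples taken from 0 to 24 h, quenched with cold acetonitrile and centrifuged; analysed by UV/LC-MS. t1/2 is time to 50% hydrolysis.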

[5] = Permeability of the compound at pH 7.4 at 500 uM incubated for 5 hrs by PAMPA based UV/LC-MS analysis; assay type: ADME; details: read-out: permeability
Outline: (§2)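 Donor: compound diluted from 1 mM DMSO stock to 500 µM final in phosphate buffer (pH 7.4, 25 mM). Filter coated with 1% phosphatidylcholine in dodecane; acceptor 50% DMSO/phosphate buffer. 5 h at room temperature with gentle shaking. Donor and acceptor measured by UV/LC-MS; Papp and %MR calculated by equation. Three independent experiments.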

[6] = Drug concentration in naive BALB/C mouse liver at 21 mg/kg, ip administered as single dose incubated for 24 hrs followed by heparin treatment by LC-MS/MS analysis; assay type: ADME, organism-based; details: in vivo; outline: as §1
[7] = test system: A2780TC; assay: Antitumor activity against paclitaxel resistant human A2780TC cells xenografted in nude mouse assessed as reduction in tumor growth at 5 mg/kg/day, ip administered for 5 days/ week and measured every 7 days for 21 days; assay type: functional, organism-based; details: time 21.0 day
[8] = test system: HepG2; assay: Cytotoxicity against human HepG2 cells assessed as reduction in cell viability measured after 72 hrs by MTT assay; assay type: functional, cell-based; details: HepG2, 72 h
Outline: (§3)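 HepG2, Huh-7 or A2780 cells in DMEM with 10% FBS, 37 °C, 5% CO2. 2.5 × 10^4 cells seeded per well; compounds in DMSO added next day at 0.1, 1.0, 10.0 and 100.0 µM for 24, 48 or 72 h. IC50 from MTT dose-response by sigmoid fit. Means ± S.D. of three independent experiments in triplicate.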

[9] = test system: Huh-7; assay: Cytotoxicity against human Huh-7 cells assessed as reduction in cell viability measured after 72 hrs by MTT assay; assay type: functional, cell-based; details: Huh-7, 72 h; outline: as §3
[10] = test system: Huh-7; assay: Cytotoxicity against human Huh-7 cells assessed as reduction in cell viability measured after 24 hrs by MTT assay; assay type: functional, cell-based; details: Huh-7, 24 h; outline: as §3
[11] = target: T1, Serine/threonine-protein kinase Sgk1 (Homo sapiens) (UniProt O00141); assay: Inhibition of Sgk1 (unknown origin) at 0.6 uM using peptide substrate incubated for 30 mins in the presence of ATP by scintillation counting method relative to control
T1 sequence (whole entry): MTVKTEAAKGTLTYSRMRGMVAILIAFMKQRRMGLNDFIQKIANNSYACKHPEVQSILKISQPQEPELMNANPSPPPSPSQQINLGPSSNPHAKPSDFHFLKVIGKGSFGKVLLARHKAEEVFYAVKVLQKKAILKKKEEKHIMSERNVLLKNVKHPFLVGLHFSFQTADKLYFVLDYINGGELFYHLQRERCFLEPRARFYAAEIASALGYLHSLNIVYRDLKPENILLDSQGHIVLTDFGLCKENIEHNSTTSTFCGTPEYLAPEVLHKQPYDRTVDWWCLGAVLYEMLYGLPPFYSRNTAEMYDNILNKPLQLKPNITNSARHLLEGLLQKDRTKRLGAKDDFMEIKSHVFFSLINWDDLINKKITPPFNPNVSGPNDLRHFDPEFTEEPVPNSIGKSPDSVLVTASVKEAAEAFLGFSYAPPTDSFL

[12] = Permeability of the compound at pH 7.4 assessed as membrane retension at 500 uM incubated for 5 hrs by PAMPA based UV/LC-MS analysis; assay type: ADME; details: pH 7.4, 5 h; outline: as §2
[13] = Metabolic stability in human liver microsomes assessed as parent compound remaining at 50 uM incubated for 1 hr in the presence of NADPH regenerating system by UV/LC-MS analysis; assay type: ADME, Microsome; details: read-out: Stability
Outline: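 Human liver microsomes (0.2 mg/mL) with NADPH regenerating system and 50 µM compound in DMSO/phosphate buffer (pH 7.4, 25 mM), 1 h at 37 °C. Reaction quenched with acetonitrile and centrifuged; supernatant dried, taken up in methanol, and unmetabolised compound measured by UV/LC-MS. Three independent experiments.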

[14] = Drug concentration in nude female mouse tumor mass xenografted with human A2780 cells at 9.5 mg/kg, ip administered as single dose incubated for 24 hrs followed by heparin treatment by LC-MS/MS analysis; assay type: ADME, organism-based, Neoplasm; details: in vivo
Outline: (§4)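 Female nude mice, xenografted subcutaneously with 2.5 × 10^6 A2780TC cells or left non-xenografted, two per group. Single i.p. dose: Si113 9.5 mg/kg in DMSO or prodrug 21 mg/kg in saline. At 24 h, heparin i.p. (5000 U/kg), then sacrifice under CO2. Plasma, tumour and organs extracted with acetonitrile/internal standard and analysed by LC-MS/MS.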

[15] = test system: Huh-7; assay: Cytotoxicity against human Huh-7 cells assessed as reduction in cell viability measured after 48 hrs by MTT assay; assay type: functional, cell-based; details: Huh-7, 48 h; outline: as §3
[16] = test system: A2780; assay: Cytotoxicity against human A2780 cells assessed as reduction in cell viability measured after 48 hrs by MTT assay; assay type: functional, cell-based; details: A2780, 48 h; outline: as §3
[17] = test system: A2780TC; assay: Antitumor activity against paclitaxel resistant human A2780TC cells xenografted in nude mouse assessed as reduction in tumor volume at 9.3 mg/kg/day, ip administered for 5 days/ week and measured every 7 days for 21 days in the presence of paclitaxel; assay type: functional, organism-based; details: time 21.0 day
[18] = test system: HepG2; assay: Cytotoxicity against human HepG2 cells assessed as reduction in cell viability measured after 24 hrs by MTT assay; assay type: functional, cell-based; details: HepG2, 24 h; outline: as §3
[19] = test system: HepG2; assay: Antitumor activity against human HepG2 cells xenografted in female nude mouse assessed as reduction in tumor growth at 9.5 mg/kg, ip administered for 5 days/week and measured every 7 days for 21 days; assay type: functional, organism-based; details: time 21.0 day, in the assay text read “administered daily” for “administered for 5 days/week”
Outline: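 HepG2 cells (2.5 × 10^6, in 1:1 serum-free RPMI/Matrigel) injected subcutaneously in the dorsal posterior-lateral right region of 6-week-old female nude mice. Five mice per group, randomised. Dosing i.p. five days/week, started when tumours reached 100 mm3. Si113 was given in DMSO and prodrugs in saline, dosed to equal molar amounts. Caliper volume (π/6 × a2 × b) measured every 7 days; on day 21 tumours were excised and weighed.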

[20] = test system: A2780; assay: Cytotoxicity against human A2780 cells assessed as reduction in cell viability measured after 72 hrs by MTT assay; assay type: functional, cell-based; details: A2780, 72 h; outline: as §3
[21] = target: T1, Serine/threonine-protein kinase Sgk1 (Homo sapiens); assay: Inhibition of Sgk1 (unknown origin) at 12.5 uM using peptide substrate incubated for 30 mins in the presence of ATP by scintillation counting method relative to control
[22] = test system: A2780; assay: Cytotoxicity against human A2780 cells assessed as reduction in cell viability measured after 24 hrs by MTT assay; assay type: functional, cell-based; details: A2780, 24 h; outline: as §3
[23] = Drug concentration in nude female mouse ovarian tissue xenografted with human A2780 cells at 9.5 mg/kg, ip administered as single dose incubated for 24 hrs followed by heparin treatment by LC-MS/MS analysis; assay type: ADME, organism-based, Female gonad; details: in vivo; outline: as §4
[24] = test system: A2780TC; assay: Antitumor activity against paclitaxel resistant human A2780TC cells xenografted in nude mouse assessed as reduction in tumor volume at 9.3 mg/kg/day, ip administered for 5 days/ week and measured every 7 days for 21 days; assay type: functional, organism-based; details: time 21.0 day
[25] = test system: HepG2; assay: Cytotoxicity against human HepG2 cells assessed as reduction in cell viability measured after 48 hrs by MTT assay; assay type: functional, cell-based; details: HepG2, 48 h; outline: as §3
[26] = Drug concentration in nude female mouse tumor mass xenografted with human A2780 cells at 21 mg/kg, ip administered as single dose incubated for 24 hrs followed by heparin treatment by LC-MS/MS analysis; assay type: ADME, organism-based, Neoplasm; details: in vivo; outline: as §4
[27] = Drug concentration in nude female mouse ovarian tissue xenografted with human A2780 cells at 21 mg/kg, ip administered as single dose incubated for 24 hrs followed by heparin treatment by LC-MS/MS analysis; assay type: ADME, organism-based, Female gonad; details: in vivo; outline: as §4

plasmin, sequence (P00747 97-580 limits assumed): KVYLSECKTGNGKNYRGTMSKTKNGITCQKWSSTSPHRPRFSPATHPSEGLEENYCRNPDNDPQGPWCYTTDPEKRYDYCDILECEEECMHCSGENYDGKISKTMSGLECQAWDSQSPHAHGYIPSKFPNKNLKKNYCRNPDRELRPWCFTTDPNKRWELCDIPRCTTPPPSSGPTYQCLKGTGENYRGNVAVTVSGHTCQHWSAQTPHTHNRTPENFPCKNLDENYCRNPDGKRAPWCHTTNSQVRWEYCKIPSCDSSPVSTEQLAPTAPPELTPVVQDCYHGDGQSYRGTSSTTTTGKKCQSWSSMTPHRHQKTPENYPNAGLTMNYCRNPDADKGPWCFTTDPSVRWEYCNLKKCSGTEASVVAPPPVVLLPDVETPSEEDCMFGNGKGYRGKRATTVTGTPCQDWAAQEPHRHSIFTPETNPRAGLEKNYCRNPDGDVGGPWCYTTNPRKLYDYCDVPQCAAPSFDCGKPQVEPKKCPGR
plasmin, sequence (P00747 581-810 limits assumed): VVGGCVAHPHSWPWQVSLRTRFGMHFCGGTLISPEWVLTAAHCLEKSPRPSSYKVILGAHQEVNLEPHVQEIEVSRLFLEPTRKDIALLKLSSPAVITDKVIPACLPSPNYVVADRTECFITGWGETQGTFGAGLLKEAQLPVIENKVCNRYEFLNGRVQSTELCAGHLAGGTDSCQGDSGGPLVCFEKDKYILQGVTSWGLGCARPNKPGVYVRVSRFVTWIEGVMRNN

With `C[C@@H](N)C(=O)N[C@@H](Cc1ccccc1)C(=O)N[C@@H](CCCCN)C(=O)NCCCCC(=O)OCCNc1nc(NCCc2ccccc2)c2cnn(/C=C/c3ccccc3)c2n1.O=C(O)C(F)(F)F.O=C(O)C(F)(F)F` the half-life [1] was 4.6 h, the Drug uptake [2] was 3.01 nmol/g and the solubility thermodynamic at 24 h [3] was > 1000 µg/mL. For the same molecule, the half-life at 7500 µM [4] was 3.1 h, the Papp at 5 h, 500 µM [5] was 0.2 ×10⁻⁶ cm/s and the Drug uptake [6] was 11.05 nmol/g.
In the case of `CC(=O)O[C@H]1C(=O)[C@@]2(C)[C@H]([C@H](OC(=O)c3ccccc3)[C@]3(O)C[C@H](OC(=O)[C@H](O)[C@@H](NC(=O)c4ccccc4)c4ccccc4)C(C)=C1C3(C)C)[C@]1(OC(C)=O)CO[C@@H]1C[C@@H]2O`, the Activity [7] is reported as “inactive”.
Work on `OCCNc1nc(NCCc2ccccc2)c2cnn(/C=C/c3ccccc3)c2n1` yielded an IC50 [8] of 3.15 µM, an IC50 [9] of 0.58 µM and a solubility thermodynamic at 24 h [3] of 0.4 µg/mL (≈ 0.999 µM). For the same molecule, the IC50 [10] was 2.05 µM, the inhibition [11] was 75% and the permeability [12] was 86.2%. It also gave a remaining at 1 h, 50 µM [13] of 84%, a Drug uptake [14] of 2.2 nmol/g and an IC50 [15] of 1.88 µM. The IC50 [16] was 4.56 µM, the Activity [17] was “Active” and the IC50 [18] was 15.9 µM. The Activity [19] was “Active”, the Papp at 5 h, 500 µM [5] was 2.6 ×10⁻⁶ cm/s and the IC50 [20] was 3.47 µM. The inhibition [21] was > 90%, the IC50 [22] was 25.6 µM and the Drug uptake [23] was 1.89 nmol/g. The Activity [24] was “Active” and the IC50 [25] was 8.29 µM.
With `C[C@@H](N)C(=O)N[C@@H](Cc1ccccc1)C(=O)N[C@@H](CCCCN)C(=O)OCCNc1nc(NCCc2ccccc2)c2cnn(/C=C/c3ccccc3)c2n1.O=C(O)C(F)(F)F.O=C(O)C(F)(F)F` the Drug uptake [26] was 5.69 nmol/g, the half-life [1] was 0.3 h and the Drug uptake [2] was 1.77 nmol/g. For the same molecule, the solubility thermodynamic at 24 h [3] was > 1000 µg/mL, the Drug uptake [27] was 4.11 nmol/g and the half-life at 7500 µM [4] was 1.5 h. It also gave a Papp at 5 h, 500 µM [5] of 0.2 ×10⁻⁶ cm/s and a Drug uptake [6] of 0.81 nmol/g.

Source: ChEMBL document CHEMBL4840302, “Si113-prodrugs selectively activated by plasmin against hepatocellular and ovarian carcinoma” (Eur J Med Chem, 2021)
